Source: PubChem BioAssay (several laboratories)
KLK5 inh: kallikrein 5 (human) inhibition. 210,000 compounds, 0.59% hits. AID 873. Q9Y337. recombinant hK5, fluorogenic AMC substrate cleavage. inhibition, % at 5 µM;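 active means inhibition of 40% or more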
Target sequence (Q9Y337 67-293 limits assumed): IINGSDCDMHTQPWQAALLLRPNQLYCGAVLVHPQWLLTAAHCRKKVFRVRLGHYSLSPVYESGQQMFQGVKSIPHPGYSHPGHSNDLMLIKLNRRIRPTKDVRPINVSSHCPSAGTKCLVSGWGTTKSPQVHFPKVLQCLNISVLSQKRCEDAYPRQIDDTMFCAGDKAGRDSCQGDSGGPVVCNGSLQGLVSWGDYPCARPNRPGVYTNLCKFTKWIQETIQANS
FXIa inh: factor XIa (human) inhibition. P03951. purified FXIa, Boc-Glu-Ala-Arg-AMC fluorogenic substrate. inhibition, % at 5 µM. 220,000 compounds, 0.14% hits. AID 798;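 active means inhibition of at least 40%; inactive means inhibition below 40%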;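 further: fluorescence of freed AMC excited at 355 nm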
Thrombin inh: thrombin (human) inhibition; AID 1046; inhibition, % at 5 µM; P00734; 220,000 compounds, 0.26% hits; alpha-thrombin, Boc-VPR-AMC fluorogenic substrate cleavage;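 active means inhibition at or above 40%; inactive means inhibition below 40%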
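Assay system: human alpha-thrombin enzyme. Reagent: Boc-VPR-AMC substrate, 15 µM final. Compound dosing: one concentration per compound, 5 µM, with 0.2% DMSO. Incubation: room-temperature reaction. Technique: AMC fluorescence, 355/460 nm. Measure: % inhibition relative to enzyme controls and enzyme-free blanks.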
m-calpain inh: blocks pig calpain II enzyme activity. purified calpain II, fluorogenic peptide substrate, 30 min. inhibition, % at 16 µM. 220,000 compounds, 0.37% hits. AID 1236;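 active means inhibition above about 50%, limit read from the data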
FXIIa inh: factor XIIa (human) inhibition. P00748. purified FXIIa, Boc-QGR-AMC fluorogenic substrate, 2 h. inhibition, % at 5 µM. 220,000 compounds, 0.3% hits; in the data active means inhibition above about 40%
A number is an active result; . = inactive; / = no result shown. This is a sample that favours compounds with a hit; in the whole collection about 1.4% have one here.

SMILES	KLK5 inh	FXIa inh	Thrombin inh	m-calpain inh	FXIIa inh
Cc1ccc(C)c(N2CCN(C(=O)CN(C)S(=O)(=O)c3ccc4c(c3)CCC(=O)N4)CC2)c1	53	.	.	.	.
O=C(CN1CCC(O)(c2cccc(F)c2)CC1)NCCc1c[nH]c2ccccc12	.	.	.	.	.
Cc1ccc(C)c(NC(=S)NCCc2c[nH]c3ccccc23)c1	42	.	.	.	.
Nc1nc(-c2ccc(F)cc2)cc(C(F)(F)F)n1	.	.	.	.	.
CCOC(=O)NC(=O)CSc1nc2ccc(OCC)cc2[nH]1	.	.	.	.	.
CC(=O)OC1COC(OC2C(O)C(C)OC(OC3C(OC4CCC5(C)C(CCC6(C)C5CC=C5C7CC(C)(C)CCC7(C(=O)O)CCC56C)C4(C)CO)OCC(O)C3O)C2O)C(O)C1OC(C)=O (centres undefined)	.	.	.	.	.
Cc1cc(NC(=O)CCN2C(=O)/C(=C/c3ccccc3F)SC2=S)no1	.	.	.	.	95
Cc1ccc(NC(=O)c2cccc(N3C(=O)C4C5CCC(C5)C4C3=O)c2)c(C)c1 (centres undefined)	.	.	.	.	.
Cn1c(SCC(=O)N/N=C/c2ccc([N+](=O)[O-])s2)nnc1-c1ccc(Cl)cc1	.	.	.	.	.
CCn1c(COc2ccc(Cl)cc2)nnc1SCc1ccc(C#N)cc1	.	.	.	.	.
O=C(NC(Cc1c[nH]c2ccccc12)c1nnc2n1CCCCC2)c1ccc(Cl)cc1 (centres undefined)	48	.	.	.	.
CCOCCCNS(=O)(=O)c1ccc(NC(=O)c2ccc(OC)c([N+](=O)[O-])c2)cc1	.	42	.	.	.
COC(=O)CCSCC(=O)N1N=C(c2ccc(OC)cc2)CC1c1cccc(OC)c1OC (centres undefined)	.	.	.	.	.
Cc1ccc(Nc2cc(=O)[nH]c(=O)[nH]2)c(C)c1	.	.	.	.	.
COc1ccc(OC)c(CNc2ccc([N+](=O)[O-])cc2C)c1	.	.	.	51	100
COc1cccc(NC(=O)c2cc(CN3C(=O)c4ccccc4C3=O)ccc2OC)c1	.	.	.	.	.
COc1ccc(C(=O)Nc2cccc(NC(C)=O)c2)cc1OC	.	.	.	.	.
CCn1c(COc2ccc(Cl)cc2)nnc1SC1CCc2ccccc2C1=O (centres undefined)	.	.	.	52	.
COC(=O)N/N=C(\CCC(=O)O)c1cccs1	.	.	.	.	.
CS(=O)(=O)N1CCN(C(=O)c2c(F)cccc2F)CC1	.	.	.	.	.
CC1=CCC(/C=N\Nc2nnc3c(n2)[nH]c2ccccc23)CC1 (centres undefined)	.	.	.	.	.
COc1ccc(C(=O)Nc2cccc(S(C)(=O)=O)c2)cc1OC	43	.	.	.	.
CN(C)C(=O)CSc1nnc(-c2ccc(F)cc2)c2ccccc12	.	.	.	.	.
Cc1ccc(S(=O)(=O)N2CCCCC2)cc1NC(=O)COC(=O)c1ccc2c(c1)OCO2	.	.	.	56	.
COC(=O)CNC(=O)C(Cc1c[nH]c2ccccc12)NC(=O)OC(C)(C)C (centres undefined)	44	.	.	.	.
SMILES	KLK5 inh	FXIa inh	Thrombin inh	m-calpain inh	FXIIa inh
COC(C[C@H](O)C[C@@H](O)[C@H](C)OCc1ccccc1)OC	.	.	.	.	46
CC(=O)N/N=C/C1=CCC2CC1C2(C)C (centres undefined)	.	.	.	.	.
CCOC(=O)CC1Sc2ccccc2NC1=S (centres undefined)	80.3	.	.	.	.
CCN1C(=O)c2n[nH]c(C(=O)OC)c2C1=O	90	.	.	.	44
COCCNC(=O)C(=O)N/N=C(\C)CC(=O)Nc1cccnc1	.	.	.	.	.
CC(C)(C)NC(=O)CSc1nnc(C2CC2)n1-c1ccccc1	.	.	.	.	.
COCc1c(C(=O)OCc2nc(N)nc(Nc3ccccc3C)n2)oc2ccccc12	.	.	.	.	51
COc1ccc(N(Cc2cc3cccc(C)c3[nH]c2=O)C(=O)C2CCCO2)cc1 (centres undefined)	54	.	.	.	.
O=C(COc1ccc(Cl)cc1)NCc1ccncc1	.	.	.	.	.
